Results published in ChEMBL document CHEMBL4414668, “Phallusialides A-E, Pyrrole-Derived Alkaloids Discovered from a Marine-Derived Micromonospora sp. Bacterium Using MS-Based Metabolomics Approaches” (2019).
In brackets after ≈: the same amount, converted by molar mass. Activity calls are given as the source filed them. The rule behind the calls is not given here.

Assays:
Escherichia coli [1] = assay: Antibacterial activity against Escherichia coli ATCC 25922 incubated for 18 hrs by dilution antimicrobial susceptibility test; assay type: functional
How it was run: (§1)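 Dilution susceptibility test for aerobic bacteria. Compounds in DMSO, serially diluted to 10 concentrations (0.5–256 μg/mL), tested in triplicate. Positive controls were vancomycin for MRSA ATCC 33591 and gentamicin for E. coli ATCC 25922. Each plate carried six untreated media controls. Incubation was 35 °C for 18 h. MIC was read as the lowest concentration with no visible bacterial growth.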

Staphylococcus aureus [2] = assay: Antibacterial activity against methicillin-resistant Staphylococcus aureus ATCC 33591 incubated for 18 hrs by dilution antimicrobial susceptibility test; details: ATCC 33591, 18 h
Escherichia coli [3] = assay: Antibacterial activity against Escherichia coli ATCC 25922 at 256 ug/ml incubated for 18 hrs by dilution antimicrobial susceptibility test; assay type: functional, organism-based; how it was run: as §1
Staphylococcus aureus [4] = assay: Antibacterial activity against methicillin-resistant Staphylococcus aureus ATCC 33591 at 256 ug/ml incubated for 18 hrs by dilution antimicrobial susceptibility test

Row | Compound | MIC (Staphylococcus aureus [2]) [µg/mL] | Activity (Escherichia coli [3]) | Activity (Staphylococcus aureus [4]) | also measured
1 | C[C@@H]1O[C@@H](O)C[C@@](C)(N)[C@H]1O[C@H]1CC[C@H](OC(=O)c2cc(Cl)c[nH]2)[C@@H](C)O1 | 32 (≈ 79.4 µM) | – | – | MIC (Escherichia coli [1]; ATCC 25922, 18 h): 64 µg/mL (≈ 159 µM)
2 | GENTAMICIN | – | – | – | MIC (Escherichia coli [1]): 4 µg/mL
3 | C[C@@H]1O[C@H](O)C[C@@](C)(NC(=O)CCC(=O)O)[C@H]1O[C@@H]1C[C@@](C)(N)[C@@H](O[C@H]2CC[C@H](OC(=O)c3cc(Cl)c[nH]3)[C@@H](C)O2)[C@H](C)O1 | – | inactive | inactive | –
4 | C[C@@H]1O[C@@H](O)C[C@@](C)(N)[C@H]1O[C@H]1CC[C@H](OC(=O)c2ccc[nH]2)[C@@H](C)O1 | – | inactive | inactive | –
5 | C[C@@H]1O[C@@H](O)C[C@@](C)(N)[C@H]1O[C@H]1CC[C@H](OC(=O)c2cc(Br)c[nH]2)[C@@H](C)O1 | 32 (≈ 71.5 µM) | – | – | MIC (Escherichia coli [1]; ATCC 25922, 18 h): 64 µg/mL (≈ 143 µM)
6 | C[C@@H]1O[C@H](O[C@H]2CC[C@H](O)O[C@@H]2C)C[C@@](C)(N)[C@H]1O[C@H]1CC[C@H](OC(=O)c2cc(Cl)c[nH]2)[C@@H](C)O1 | – | inactive | inactive | –
7 | CN[C@H](CC(C)C)C(=O)N[C@H]1C(=O)N[C@@H](CC(N)=O)C(=O)N[C@H]2C(=O)N[C@H]3C(=O)N[C@H](C(=O)N[C@H](C(=O)O)c4cc(O)cc(O)c4-c4cc3ccc4O)[C@H](O)c3ccc(c(Cl)c3)Oc3cc2cc(c3O[C@@H]2O[C@H](CO)[C@@H](O)[C@H](O)[C@H]2O[C@H]2C[C@](C)(N)[C@H](O)[C@H](C)O2)Oc2ccc(cc2Cl)[C@H]1O [VANCOMYCIN] | 0.25 (≈ 0.173 µM) | – | – | –
